Test [1] is described as follows: Cytotoxicity activity against mouse LLC cells after 48 hrs by MTT assay. As to conditions: Lewis lung carcinoma.
A further test concerns MCF7. The test is described as follows: Cytotoxic activity against human MCF7 cells after 48 hrs by MTT assay. The format is functional, cell-based. As to conditions: MCF7, 48 h. An outline of the steps:
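Modified MTT assay. Viable cells seeded at 1 × 10^4 per well in growth medium and incubated at 37 °C, 5% CO2. Samples dissolved in DMSO and diluted in growth medium to final concentrations of 5.0–150 µM. Optical density read on a microplate reader; IC50 values derived.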

IC50 data for 14 molecules are collected here from ChEMBL document CHEMBL1153794, “Oleanane-type triterpenoids from Aceriphyllum rossii and their cytotoxic activity” (J Nat Prod, 2009).

Turning to `CC1(C)CC[C@]2(C)CC[C@]3(C(=O)O)C(=CC[C@@H]4[C@@]5(C)CC[C@@H](O)[C@@](C)(C=O)[C@@H]5CC[C@]43C)[C@@H]2C1`, the figures for the half-maximal inhibitory concentration (IC50) (in test [1]; in the test with MCF7) were 39.2 µM and 47 µM, respectively.

On to `C[C@@]1(C(=O)O)CC[C@]2(C)CC[C@]3(C)C(=CC[C@@H]4[C@@]5(C)CC[C@@H](O)[C@@](C)(C(=O)O)[C@@H]5CC[C@]43C)[C@@H]2C1`, for which the 50% inhibitory concentration (IC50) turned out to be 47.8 µM in test [1] and 62.4 µM in the test with MCF7.

Turning to `CC(=O)O[C@@H]1CC[C@@]2(C)[C@@H](CC[C@]3(C)[C@@H]2CC=C2[C@@H]4CC(C)(C)CC[C@]4(C)CC[C@]23C(=O)O)[C@]1(C)C(=O)O`, the concentration for half-maximal inhibition (IC50) was over 150 µM in test [1] and 58.4 µM with MCF7.

Take `CC1(C)CC[C@]2(C)CC[C@]3(C(=O)O)C(=CC[C@@H]4[C@@]5(C)CC[C@@H](OC(=O)/C=C/c6ccc(O)c(O)c6)C(C)(C)[C@@H]5CC[C@]43C)[C@@H]2C1`: the IC50 (in test [1]; in the test on MCF7) was over 150 µM throughout.

`CC(=O)O[C@@H]1CC[C@@]2(C)[C@@H](CC[C@]3(C)[C@@H]2CC=C2[C@@H]4C[C@](C)(C(=O)O)CC[C@]4(C)CC[C@]23C)[C@]1(C)C(=O)O`: the 50% inhibitory concentration (IC50) (in test [1]; in the test on MCF7) was over 150 µM throughout.

In the case of `C[C@@]1(C(=O)O)CC[C@]2(C)CC[C@]3(C)C(=CC[C@@H]4[C@@]5(C)CC[C@H](O)[C@@](C)(C(=O)O)[C@@H]5CC[C@]43C)[C@@H]2C1`, the half-inhibitory concentration (IC50) (in test [1]; in the test with MCF7) was over 150 µM throughout.

In the case of `CC1(C)CC[C@]2(C)CC[C@]3(C(=O)O)C(=CC[C@@H]4[C@@]5(C)CC[C@H]6OC(C)(C)OC[C@@]6(C)[C@@H]5CC[C@]43C)[C@@H]2C1`, the 50% inhibitory concentration (IC50) (in test [1]; in the test with MCF7) was over 150 µM each time.

Take `C[C@@]1(C(=O)O)CC[C@]2(C)CC[C@]3(C)C(=CC[C@@H]4[C@@]5(C)CC[C@H](O)[C@@](C)(CO)[C@@H]5CC[C@]43C)[C@@H]2C1`: the results for the IC50 (in test [1]; in the test on MCF7) were over 150 µM and 107 µM, respectively.

Regarding `CC1(C)CC[C@]2(C)CC[C@]3(C(=O)O)C(=CC[C@@H]4[C@@]5(C)CCC(=O)C(C)(C)[C@@H]5CC[C@]43C)[C@@H]2C1`, the IC50 in test [1] was over 150 µM; with MCF7 it was 53.6 µM.

For `CC1(C)CC[C@]2(C)CC[C@]3(C(=O)O)C(=CC[C@@H]4[C@@]5(C)CCC(=O)[C@@](C)(CO)[C@@H]5CC[C@]43C)[C@@H]2C1`, the IC50 in test [1] was found to be 6.56 µM; with MCF7 it was 39.2 µM.

As to `CC1(C)[C@@H](O)CC[C@]2(C)[C@H]3CC=C4[C@@H]5C[C@](C)(C(=O)O)CC[C@]5(C)CC[C@@]4(C)[C@]3(C)CC[C@@H]12`, the 50% inhibitory concentration (IC50) in test [1] is 16.6 µM; with MCF7 it was over 150 µM.

For the molecule `CC1(C)CC[C@]2(C)CC[C@]3(C(=O)O)C(=CC[C@@H]4[C@@]5(C)CC[C@H](O)C(C)(C)[C@@H]5CC[C@]43C)[C@@H]2C1`, the IC50 in test [1] is 7.63 µM; with MCF7 it was over 150 µM.

On to `CC1(C)CC[C@]2(C)CC[C@]3(C(=O)O)C(=CC[C@@H]4[C@@]5(C)CC[C@@H](O)[C@@](C)(CO)[C@@H]5CC[C@]43C)[C@@H]2C1` [ACERIPHYLLIC ACID A], for which the IC50 in test [1] was 8.36 µM; with MCF7 it was over 150 µM.

Turning to `CC1(C)CC[C@]2(C(=O)O)CC[C@]3(C)C(=CC[C@@H]4[C@@]5(C)CC[C@H](O)C(C)(C)[C@@H]5CC[C@]43C)[C@@H]2C1` [OLEANOLIC_ACID], the half-maximal inhibitory concentration (IC50) (in test [1]; in the test on MCF7) was over 150 µM in each case.
